Experimental data: ChEMBL document CHEMBL3124871, “Synthesis and pharmacological characterization of 1-benzyl-4-aminoindole-based thyroid hormone receptor β agonists” (Bioorg Med Chem, 2014)

Experiments:
[1] = tested on: Rattus norvegicus; assay: Toxicity in cholesterol-fed Sprague-Dawley rat assessed as heart weight at 6 mg/kg/day, po qd for 1 week measured 3 to 6 hrs post last dose (reference value: 1.14 +/- 0.12 g); format: organism-based; set-up: route oral; conditions: in vivo
[2] = biological target: T1, Thyroid hormone receptor beta (Homo sapiens, UniProt P10828); assay: Agonist activity at human recombinant TRbeta1 transfected in CV-1 cells after 8 to 10 hrs by alkaline phosphatase reporter gene assay; format: cell-based
T1 sequence (P10828 whole entry): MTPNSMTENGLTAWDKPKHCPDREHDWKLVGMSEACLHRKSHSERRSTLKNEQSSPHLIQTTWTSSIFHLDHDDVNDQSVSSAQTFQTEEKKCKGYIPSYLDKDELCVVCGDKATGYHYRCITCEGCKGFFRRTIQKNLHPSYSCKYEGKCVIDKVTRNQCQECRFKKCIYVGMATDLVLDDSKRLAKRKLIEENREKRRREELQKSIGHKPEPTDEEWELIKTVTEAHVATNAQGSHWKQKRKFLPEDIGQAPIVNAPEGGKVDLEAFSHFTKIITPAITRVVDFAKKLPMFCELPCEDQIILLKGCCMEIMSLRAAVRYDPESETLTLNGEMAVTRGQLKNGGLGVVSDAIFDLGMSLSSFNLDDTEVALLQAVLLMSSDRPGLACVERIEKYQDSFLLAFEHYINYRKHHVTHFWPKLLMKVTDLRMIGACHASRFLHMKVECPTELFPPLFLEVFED

[3] = tested on: Rattus norvegicus; assay: Reduction in plasma triglyceride level in cholesterol-fed Sprague-Dawley rat at 6 mg/kg/day, po qd for 1 week measured 3 to 6 hrs post last dose (reference value: 62 +/- 25 mg/dl); format: functional
[4] = tested on: Rattus norvegicus; assay: Toxicity in cholesterol-fed Sprague-Dawley rat assessed as TSH level at 6 mg/kg/day, po qd for 1 week measured 3 to 6 hrs post last dose (reference value: 3.0 +/- 1.0 uIU/ml); format: organism-based; set-up: route oral; conditions: in vivo
[5] = tested on: Rattus norvegicus; assay: Reduction in plasma HDL-cholesterol in cholesterol-fed Sprague-Dawley rat at 6 mg/kg/day, po qd for 1 week measured 3 to 6 hrs post last dose (reference value: 22 +/- 6 mg/dl); format: functional
[6] = tested on: CV-1; assay: Selectivity ratio of EC50 for human recombinant transfected in CV-1 cells to EC50 for human recombinant TRbeta1 transfected in CV-1 cells; format: cell-based
In short: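 CV-1 monkey kidney cells grown in DMEM with 10% FBS for 24 h at 37 °C and 5% CO2. Transfected (FuGENE) with hTRα1 or hTRβ1 plus a SEAP reporter for 24 h, then exposed to T3 or test compound for 8-10 h. SEAP was read as A405 of p-nitrophenol (pH 9.8, 30 min, RT). EC50 was set against T3 max = 100%; mean of four experiments; α/β ratio of EC50s.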

[7] = tested on: Rattus norvegicus; assay: Reduction in plasma total cholesterol in cholesterol-fed Sprague-Dawley rat at 6 mg/kg/day, po qd for 1 week measured 3 to 6 hrs post last dose (reference value: 190 +/- 49 mg/dl); format: functional
[8] = tested on: Rattus norvegicus; assay: Toxicity in cholesterol-fed Sprague-Dawley rat assessed as total T4 level at 6 mg/kg/day, po qd for 1 week measured 3 to 6 hrs post last dose (reference value: 3.8 +/- 0.9 ug/dl); format: organism-based; set-up: route oral; conditions: in vivo
[9] = tested on: Rattus norvegicus; assay: Reduction in plasma free cholesterol in cholesterol-fed Sprague-Dawley rat at 6 mg/kg/day, po qd for 1 week measured 3 to 6 hrs post last dose (reference value: 36 +/- 9 mg/dl); format: functional
[10] = tested on: Rattus norvegicus; assay: Toxicity in cholesterol-fed Sprague-Dawley rat assessed as heart weight at 150 mg/kg/day, po qd for 1 week measured 3 to 6 hrs post last dose (reference value: 1.14 +/- 0.12 g); format: organism-based; set-up: route oral; conditions: in vivo
[11] = biological target: T2, Thyroid hormone receptor alpha (Homo sapiens, UniProt P10827); assay: Displacement of [125I]-Triiodothyronine from human recombinant TRalpha1 ligand binding domain after 2 to 3 hrs by beta counting
T2 sequence (P10827 whole entry): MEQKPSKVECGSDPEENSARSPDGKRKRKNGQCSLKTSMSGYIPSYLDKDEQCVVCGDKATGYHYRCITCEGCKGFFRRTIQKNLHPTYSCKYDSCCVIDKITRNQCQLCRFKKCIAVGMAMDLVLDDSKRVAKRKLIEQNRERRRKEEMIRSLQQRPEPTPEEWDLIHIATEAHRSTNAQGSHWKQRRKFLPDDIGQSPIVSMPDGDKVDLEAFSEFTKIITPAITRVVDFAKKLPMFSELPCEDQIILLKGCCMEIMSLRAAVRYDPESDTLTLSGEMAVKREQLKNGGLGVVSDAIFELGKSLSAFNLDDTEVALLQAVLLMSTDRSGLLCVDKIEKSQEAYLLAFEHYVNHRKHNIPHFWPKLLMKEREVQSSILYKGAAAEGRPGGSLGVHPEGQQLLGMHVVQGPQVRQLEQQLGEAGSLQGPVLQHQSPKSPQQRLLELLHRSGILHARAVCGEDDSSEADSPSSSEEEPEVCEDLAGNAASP

[12] = tested on: Rattus norvegicus; assay: Toxicity in cholesterol-fed Sprague-Dawley rat assessed as heart rate at 150 mg/kg/day, po qd for 1 week measured 3 to 6 hrs post last dose (reference value: 383.0 +/- 26.7 bpm); format: organism-based; set-up: route oral; conditions: in vivo
[13] = tested on: Rattus norvegicus; assay: Toxicity in cholesterol-fed Sprague-Dawley rat assessed as TSH level at 150 mg/kg/day, po qd for 1 week measured 3 to 6 hrs post last dose (reference value: 3.0 +/- 1.0 uIU/ml); format: organism-based; set-up: route oral; conditions: in vivo
[14] = tested on: Rattus norvegicus; assay: Toxicity in cholesterol-fed Sprague-Dawley rat assessed as heart rate at 6 mg/kg/day, po qd for 1 week measured 3 to 6 hrs post last dose (reference value: 383.0 +/- 26.7 bpm); format: organism-based; set-up: route oral; conditions: in vivo
[15] = tested on: Rattus norvegicus; assay: Toxicity in cholesterol-fed Sprague-Dawley rat assessed as total T4 level at 150 mg/kg/day, po qd for 1 week measured 3 to 6 hrs post last dose (reference value: 3.8 +/- 0.9 ug/dl); format: organism-based; set-up: route oral; conditions: in vivo
[16] = tested on: HepG2; assay: Selectivity ratio of EC50 for human recombinant transfected in human HepG2 cells to EC50 for human recombinant TRbeta1 transfected in human HepG2; format: cell-based
[17] = biological target: T1, Thyroid hormone receptor beta; assay: Displacement of [125I]-Triiodothyronine from human recombinant TRbeta1 ligand binding domain after 2 to 3 hrs by beta counting
[18] = tested on: Rattus norvegicus; assay: Reduction in plasma LDL-cholesterol in cholesterol-fed Sprague-Dawley rat at 6 mg/kg/day, po qd for 1 week measured 3 to 6 hrs post last dose (reference value: 51 +/- 15 mg/dl); format: functional
[19] = biological target: T1, Thyroid hormone receptor beta; assay: Agonist activity at human recombinant TRbeta1 transfected in human HepG2 cells after 8 to 10 hrs by alkaline phosphatase reporter gene assay; format: cell-based

EC50 [2]: 3100 nM
IC50 [11]: 5200 nM
IC50 [17]: 240 nM
EC50 [19]: 1300 nM
SMILES: Cc1ccc(NC(=O)CC(=O)O)c2ccn(Cc3ccc(O)c(C(C)C)c3)c12
Activity [1]: 1.12 g
Activity [3]: 27 mg/dL
Activity [4]: 2.7 uIU/ml
Activity [5]: 20 mg/dL
Ratio EC50 [6]: 3.4
Activity [7]: 94 mg/dL
Activity [8]: 2.4 µg/dL
Activity [9]: 15 mg/dL
Activity [10]: 1.18 g
Activity [12]: 424.3 bpm
Activity [13]: 1.3 uIU/ml
Activity [14]: 401.8 bpm
Activity [15]: 1.9 µg/dL
Ratio EC50 [16]: 7.2
Activity [18]: 20 mg/dL
